Data from ChEMBL document CHEMBL1687926, “14-Aminocamptothecins: their synthesis, preclinical activity, and potential use for cancer treatment” (J Med Chem, 2011).

Key:
NCI-H460 [1] = assay: Cytotoxicity against human H460 cells after 72 hrs by alamar blue assay; type: functional, cell-based
In short: (§1)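 Cells seeded at 4 × 10³ per well and grown 24 h. Compounds dissolved in DMSO and diluted in medium to final concentrations, then incubated 72 h at 37 °C, 5% CO₂. Viable cells read by AlamarBlue; IC₅₀ taken as the concentration giving 50% growth inhibition.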

[2] = Ratio of IC90 for mouse bone marrow cell to IC90 for human bone marrow cell; type: ADME, cell-based; settings: bone marrow cells
In short: (§2)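 CFU-GM colony assay in triplicate at 2 × 10⁴ cells per culture, using thawed normal human bone marrow or fresh mouse femoral marrow. Colonies were scored after 16-18 days. The IC50 or IC90 from each species gave the mouse/human ratio.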

[3] = Cytotoxicity against human bone marrow cell by CFU-GM assay; type: cell-based; settings: for IC50: Homo sapiens, Bone marrow cell; for IC90: human, bone marrow cells
[4] = Ratio of IC50 for mouse bone marrow cell to IC50 for human bone marrow cell; type: cell-based; settings: bone marrow cells; in short: as §2
[5] = Cytotoxicity against mouse bone marrow cell by CFU-GM assay; type: cell-based
In short: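 CFU-GM colony assay on normal human bone marrow (thawed) or mouse femoral marrow (freshly extracted). Human colonies scored after 16-18 days. IC₅₀ taken from triplicate assays.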

[6] = Cytotoxicity against human MES-SA/Dx5 cells overexpressing MDR1 after 72 hrs by alamar blue assay; type: functional, cell-based; settings: MES-SA/Dx5, 72 h; in short: as §1
[7] = Half life in CD-1 mouse plasma at 50 mg/kg, ip by LC/MS/MS analysis; type: ADME, organism-based; set-up: dose 50 mg/kg, route intraperitoneal
In short: (§3)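 CD-1 mice (~25 g) given 50 mg/kg ip in 5% DMSO/5% Tween 80 in water; three mice per time point, sampled up to 480 min. Blood taken by cardiac puncture into EDTA, then whole brain excised and homogenized in water. Proteins precipitated with ice-cold acetonitrile containing propranolol internal standard; supernatant analysed by HPLC/MS/MS.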

H69AR = assay: Cytotoxicity against human H69AR cells overexpressing MRP1 after 72 hrs by alamar blue assay
LNCaP = assay: Cytotoxicity against human LNCAP cells after 72 hrs by alamar blue assay; type: functional, cell-based; in short: as §1
[8] = AUC in CD-1 mouse plasma at 50 mg/kg, ip by LC/MS/MS analysis; type: ADME, organism-based; set-up: dose 50 mg/kg, route intraperitoneal; in short: as §3
[9] = Resistance ratio of IC50 for human H69AR cells overexpressing MRP1 after 72 hrs s to IC50 for human H69 cells after 72 hrs
NCI-H460 [10] = assay: Ratio IC50 for human H460 cells after 72 hrs in presence of 40 mg/ml HSA to IC50 for human H460 cells after 72 hrs; type: functional
In short: (§4)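 H460 cells seeded at 4 × 10³ per well and grown 24 h. Compounds then cocultured with cells for 72 h at 37 °C, with or without 40 mg/mL human serum albumin. Viability read by AlamarBlue; IC₅₀ = 50% growth inhibition. Ratio compares the IC₅₀ with HSA to the IC₅₀ without.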

SK-MEL-2 = assay: Cytotoxicity against human SK-MEL-2 cells after 72 hrs by alamar blue assay; type: functional, cell-based; settings: SK-MEL-2, 72 h; in short: as §1
NCI-H69 = assay: Cytotoxicity against human H69 cells after 72 hrs by alamar blue assay; type: functional, cell-based; settings: NCI-H69, 72 h; in short: as §1
A-375 = assay: Cytotoxicity against human A375 cells after 72 hrs by alamar blue assay; type: functional, cell-based; settings: A-375, 72 h; in short: as §1
NCI-H460 [11] = assay: Antitumor activity against human H460 cells xenografted in nu/nu mouse assessed as tumor growth inhibition at 30 mg/kg, po QD for 5 days followed by 2days without treatment for 2 weeks; type: functional; set-up: scale not given: the % may be the effect or the level left
In short: (§5)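 Female nude (nu/nu) mice (males for prostate model) implanted sc in the flank with tumor cells (1 × 10⁶ for H460). Dosing began at 100-150 mm³, 10 mice/group. Oral gavage in 5% DMSO/5% Tween 80/1% CMC in water, 5 days on/2 off per cycle, 2 or 4 cycles. Volume = length×width²/2, measured twice weekly. TGI = (1 − ΔT/ΔC)×100; TGD = extra days to reach 500 mm³ versus control.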

PC-3 = assay: Cytotoxicity against human PC3 cells after 72 hrs by alamar blue assay; type: functional, cell-based; settings: PC-3, 72 h; in short: as §1
HT-29 = assay: Cytotoxicity against human HT-29 cells after 72 hrs by alamar blue assay; type: functional, cell-based; settings: HT-29, 72 h; in short: as §1
NCI-H460 [12] = assay: Antitumor activity against human H460 cells xenografted in nu/nu mouse assessed as tumor growth delay at 30 mg/kg, po QD for 5 days followed by 2days without treatment for 2 weeks; type: functional; in short: as §5
[13] = Cmax in CD-1 mouse brain at 50 mg/kg, ip by LC/MS/MS analysis; type: ADME, organism-based; set-up: dose 50 mg/kg, route intraperitoneal; in short: as §3
[14] = Resistance ratio of IC50 for human MES-SA/Dx5 cells overexpressing MDR1 after 72 hrs to IC50 for human MESSA cells after 72 hrs; type: functional
In short: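 Cytotoxicity compared in MDR1-overexpressing lines and their parental wild-type lines. 72 h exposure at 37 °C, viability by AlamarBlue, IC₅₀ at 50% growth inhibition. Resistance ratio = IC₅₀ in overexpressing line / IC₅₀ in parental line.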

[15] = Tmax in CD-1 mouse brain at 50 mg/kg, ip by LC/MS/MS analysis; type: ADME, organism-based; set-up: dose 50 mg/kg, route intraperitoneal; in short: as §3
NCI-H460 [16] = assay: Cytotoxicity against human H460 cells after 72 hrs by alamar blue assay in presence of 40 mg/ml HSA; type: functional, cell-based; settings: NCI-H460, 72 h; in short: as §4
[17] = Tmax in CD-1 mouse plasma at 50 mg/kg, ip by LC/MS/MS analysis; type: ADME, organism-based; set-up: dose 50 mg/kg, route intraperitoneal; in short: as §3
Mus musculus = assay: Toxicity in nu/nu mouse assessed as body weight loss at 30 mg/kg, po QD for 5 days followed by 2 days without treatment for 2 weeks; type: organism-based; set-up: dose 30 mg/kg, route oral; settings: in vivo
In short: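 Female nude (nu/nu) mice (males for prostate model) bearing sc xenografts, dosing started at 100-150 mm³, 10/group. Oral gavage in 5% DMSO/5% Tween 80/1% CMC in water, QD 5 days on/2 off per cycle, 2 or 4 cycles. Body weight recorded twice weekly; maximum loss reported.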

[18] = Cytotoxicity against human MESSA cells after 72 hrs by alamar blue assay; type: functional, cell-based; settings: MES-SA; in short: as §1
[19] = AUC in CD-1 mouse brain at 50 mg/kg, ip by LC/MS/MS analysis; type: ADME, organism-based; set-up: dose 50 mg/kg, route intraperitoneal; in short: as §3
Malme-3M = assay: Cytotoxicity against human MALME-3M cells after 72 hrs by alamar blue assay; type: functional, cell-based; in short: as §1
DU-145 = assay: Cytotoxicity against human DU145 cells after 72 hrs by alamar blue assay; type: functional, cell-based; settings: DU-145, 72 h; in short: as §1
IGROV-1 = assay: Cytotoxicity against human IGROV1 cells after 72 hrs by alamar blue assay; type: functional, cell-based; settings: IGROV-1, 72 h; in short: as §1
[20] = Half life in CD-1 mouse brain at 50 mg/kg, ip by LC/MS/MS analysis; type: ADME, organism-based; set-up: dose 50 mg/kg, route intraperitoneal; in short: as §3
[21] = Ratio of drug level in brain to plasma in CD-1 mouse at 50 mg/kg, ip; type: ADME, organism-based; set-up: dose 50 mg/kg, route intraperitoneal; in short: as §3
[22] = Cmax in CD-1 mouse plasma at 50 mg/kg, ip by LC/MS/MS analysis; type: ADME, organism-based; set-up: dose 50 mg/kg, route intraperitoneal; in short: as §3

Compound: CC[C@@]1(O)C(=O)OCc2c1c([N+](=O)[O-])c1n(c2=O)Cc2cc3ccccc3nc2-1
- IC50 (NCI-H460 [1]; Homo sapiens, NCI-H460, 72 h): 3000 nM

Compound: CC[C@@]1(O)C(=O)OCc2c1cc1n(c2=O)Cc2cc3c(N)cccc3nc2-1 [9-AMINOCAMPTOTHECIN]
- selectivity ratio [2]: 88
- IC50 [3]: 1 nM
- IC90 [3]: 8 nM
- selectivity ratio [4]: 75
- IC50 [5]: 90 nM

Compound: CC[C@@]1(O)C(=O)OCc2c1c(N)c1n(c2=O)Cc2cc3ccccc3nc2-1
- IC50 [6]: 60 nM
- half-life [7]: 250 min
- IC50 (H69AR): 91 nM
- IC50 (LNCaP): 110 nM
- AUC [8]: 1500 ng·h/mL
- Ratio [9]: 1
- Ratio (NCI-H460 [10]): 5
- selectivity ratio [2]: 4
- IC50 (SK-MEL-2): 170 nM
- IC50 (NCI-H69): 91 nM
- IC50 (A-375): 22 nM
- IC50 [3]: 710 nM
- IC90 [3]: 4800 nM
- Activity (NCI-H460 [11]): 79%
- IC50 (PC-3): 43 nM
- IC50 (HT-29): 230 nM
- Time (NCI-H460 [12]): 15 days
- Cmax [13]: 600 ng/mL
- Ratio [14]: 1
- Tmax [15]: 30 min
- IC50 (NCI-H460 [16]): 120 nM
- Tmax [17]: 30 min
- Activity (Mus musculus): 4%
- selectivity ratio [4]: 6
- IC50 [18]: 58 nM
- AUC [19]: 1670 ng·h/mL
- IC50 (Malme-3M): 780 nM
- IC50 (DU-145): 780 nM
- IC50 (IGROV-1): 120 nM
- half-life [20]: 210 min
- Kp [21]: 101
- Cmax [22]: 600 ng/mL
- IC50 [5]: 10 nM
- IC50 (NCI-H460 [1]; Homo sapiens, NCI-H460, 72 h): 18 nM
- IC50 (NCI-H460 [1]; nci-h460): 23 nM

Compound: CC[C@@]1(O)C(=O)Nc2c1c(CO)c(=O)n1c2-c2nc3ccccc3cc2C1
- IC50 (NCI-H460 [1]; Homo sapiens, NCI-H460, 72 h): 7700 nM
